# What was measured:
# [1] = Lipophilicity, log D of the compound in buffer and octanol at pH 7.4 by shake flask method; assay type: physicochemical
# Outline: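 logD at pH 7.4 by shake flask, buffer/octanol volume ratio 100:1.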
# [2] = biological target: T1, Estrogen receptor (Homo sapiens) (UniProt P03372); assay: Induction of ERalpha degradation in human MCF7 cells assessed as maximum degradation incubated for 18 to 24 hrs by Alexa fluor 488/Hoechst staining based immunofluorescence imaging analysis relative to fulvestrant; assay type: cell-based; conditions: time lower […], time upper […]
# T1 sequence (whole entry): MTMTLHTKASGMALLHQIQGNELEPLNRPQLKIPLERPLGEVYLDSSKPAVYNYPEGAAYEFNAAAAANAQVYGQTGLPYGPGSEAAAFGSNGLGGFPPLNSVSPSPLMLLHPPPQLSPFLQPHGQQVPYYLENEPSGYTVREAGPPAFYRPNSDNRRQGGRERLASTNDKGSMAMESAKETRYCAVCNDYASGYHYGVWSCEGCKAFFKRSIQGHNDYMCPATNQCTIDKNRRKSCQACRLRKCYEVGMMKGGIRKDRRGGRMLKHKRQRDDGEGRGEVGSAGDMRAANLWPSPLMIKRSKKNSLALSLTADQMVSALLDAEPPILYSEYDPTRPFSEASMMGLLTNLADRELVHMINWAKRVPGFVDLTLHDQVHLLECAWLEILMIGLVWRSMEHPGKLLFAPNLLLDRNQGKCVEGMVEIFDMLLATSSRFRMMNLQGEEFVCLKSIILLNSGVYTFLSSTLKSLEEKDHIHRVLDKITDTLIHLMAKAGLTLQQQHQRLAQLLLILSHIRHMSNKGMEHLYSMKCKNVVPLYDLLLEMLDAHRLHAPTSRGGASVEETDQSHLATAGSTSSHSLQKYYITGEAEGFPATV
# [3] = biological target: T2, Estrogen receptor (Homo sapiens, UniProt P03372); assay: Displacement of fluormone ES2 green reagent from human GST-tagged ERalpha LBD (282 to 595 residues) expressed in baculovirus infected insect cells incubated for 1 hrs by TR-FRET Lanthascreen assay
# T2 sequence (P03372 whole entry): T1 sequence (whole entry)
# [4] = biological target: T2, Estrogen receptor; assay: Induction of ERalpha degradation in human MCF7 cells assessed as decrease in ER-alpha level incubated for 18 to 24 hrs by Alexa fluor 488/Hoechst staining based immunofluorescence imaging analysis; assay type: cell-based
# Outline: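 ER degradation in MCF-7 cells via cellular degradation assay; n ≥ 2, degradation also expressed as %Dmax relative to fulvestrant.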
# [5] = Intrinsic clearance in rat hepatocytes assessed per million cells; assay type: ADME, cell-based, Hepatocyte; conditions: read-out: CLH
# Outline: (§1)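 Hepatocyte intrinsic clearance measured from DMSO stock in isolated hepatocytes diluted to 1x10⁶ cells/mL; rate expressed as µl/min/10⁶ cells.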
# [6] = Fraction unbound in human plasma by equilibrium dialysis method; assay type: ADME, cell-free
# Outline: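 Fraction unbound measured from DMSO stock by equilibrium dialysis in 10% human plasma.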
# [7] = biological target: T1, Estrogen receptor (Homo sapiens); assay: Induction of ERalpha degradation in human CAMA1 cells assessed as decrease in ER-alpha level at 0.1 uM by Western blot analysis relative to fulvestrant; assay type: cell-based; parameters: scale not given: the % may be the effect or the level left; conditions: CAMA-1
# Outline: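 Western blot for ERα in MCF-7 and CAMA-1 cells after treatment at 0.1 µM. ER level is expressed as % degradation relative to fulvestrant, from a single experiment (n = 1).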
# [8] = biological target: T1, Estrogen receptor (Homo sapiens); assay: Induction of ERalpha degradation in human MCF7 cells assessed as decrease in ER-alpha level at 0.1 uM by Western blot analysis relative to fulvestrant; assay type: cell-based; parameters: scale not given: the % may be the effect or the level left
# [9] = Intrinsic clearance in human hepatocytes assessed per million cells; assay type: ADME, cell-based, Hepatocyte; conditions: read-out: CLH; outline: as §1
SMILES,logD [1],Emax [2] [%],IC50 [3] [nM],IC50 [4] [nM],hepatocyte CLint [5] [µL/min/1e6 cells],fraction unbound [6],Activity [7] [%],Activity [8] [%],hepatocyte CLint [9] [µL/min/1e6 cells]
C[C@@H]1Cc2c(ccc3[nH]ncc23)[C@@H](c2ccc(O[C@H]3CCN(CCCF)C3)cn2)N1CC(F)(F)F,3.2,98,2,0.398,44,0.15,,,
COc1cc(NC2CN(CCCF)C2)ccc1[C@@H]1c2ccc3[nH]ncc3c2C[C@@H](C)N1CC(C)(C)F,,96,6.31,0.2,8,0.14,89,86,
C[C@@H]1Cc2c(ccc3[nH]ncc23)[C@@H](c2c(F)cc(OCCN3CC(CF)C3)cc2F)N1CC(C)(C)F,4.4,,1,0.126,88,0.008,66,84,8
COc1cc(OCCNCCCF)ccc1[C@@H]1c2ccc3[nH]ncc3c2C[C@@H](C)N1CC1(F)CC1,2.4,82,,,9,0.18,,,
COc1cc(OCCN2CC(CF)C2)ccc1[C@@H]1c2ccc3[nH]ncc3c2C[C@@H](C)N1CC1(F)CC1,,96,,0.126,20,0.21,88,79,7
C[C@@H]1Cc2c(ccc3[nH]ncc23)[C@@H](c2ccc(NC3CN(CCCF)C3)cn2)N1CC(C)(C)F,,96,,,26,0.1,,,
COc1cc(OCCN2CC(CF)C2)ccc1[C@@H]1c2ccc3[nH]ncc3c2C[C@@H](C)N1CC(C)(C)F,3.6,95,3.16,,28,0.065,74,69,12
C[C@@H]1Cc2c(ccc3[nH]ncc23)[C@@H](c2ccc(N(C)[C@H]3CCN(CCCF)C3)cn2)N1CC(F)(F)F,3.5,87,39.8,0.794,34,0.057,,,
CC(C)CN1[C@H](c2c(F)cc(OCCN3CC(CF)C3)cc2F)c2ccc3[nH]ncc3c2C[C@H]1C,4.6,99,0.794,0.2,74,0.004,,,9
C[C@@H]1Cc2c(ccc3[nH]ncc23)[C@@H](c2ccc(OCCN3CC(CF)C3)cn2)N1CC(F)F,,98,2.51,0.501,36,0.49,88,97,5
CC1(C)Cc2c(ccc3[nH]ncc23)[C@@H](c2ccc(NC3CN(CCCF)C3)cn2)N1CC(F)(F)F,,95,,,296,0.14,,,
COc1cc(NC2CN(CCCF)C2)ccc1[C@@H]1c2ccc3[nH]ncc3c2C[C@@H](C)N1CC(F)(F)CO,,98,5.01,0.2,20,0.23,,,
C[C@@H]1Cc2c(ccc3[nH]ncc23)[C@@H](c2ccc(NC3CN(CCCF)C3)cn2)N1CC(F)(F)CO,,99,6.31,0.501,16,0.64,105,104,
COc1cc(NC2CN(CCCF)C2)ccc1[C@@H]1c2ccc3[nH]ncc3c2C[C@@H](C)N1CC(F)F,3.2,99,2,0.1,14,0.12,100,99,
C[C@@H]1Cc2c(ccc3[nH]ncc23)[C@@H](c2ccc(OCCN3CC(CF)C3)cn2)N1CC1(F)CC1,,98,1.26,0.398,38,0.34,87,75,8
C[C@@H]1Cc2c(ccc3[nH]ncc23)[C@@H](c2ccc(NC3CN(CCCF)C3)cn2)N1CC1(F)CC1,,96,6.31,0.631,24,0.26,102,90,
C[C@@H]1Cc2c(ccc3[nH]ncc23)[C@@H](c2ccc(NC3CN(CCCF)C3)cn2)N1CC(F)F,2.4,99,3.98,0.316,22,0.4,,,
C[C@@H]1Cc2c(ccc3[nH]ncc23)[C@@H](c2ccc(NCCNCCCF)cn2)N1CC1(F)CC1,2,93,10,1,22,,,,
CC(C)CN1[C@H](c2ccc(OCCN3CC(CF)C3)cc2)c2ccc3[nH]ncc3c2C[C@H]1C,3.4,99,2,0.158,66,0.11,,,8
CC1(C)Cc2c(ccc3[nH]ncc23)[C@@H](c2ccc(NC3CN(CCCF)C3)cn2)N1CC(F)F,,98,3.16,0.794,270,0.22,,,
COc1cc(OC2CN(CCCF)C2)ccc1[C@@H]1c2ccc3[nH]ncc3c2C[C@@H](C)N1CC1(F)CC1,,97,7.94,,16,0.11,90,90,
C[C@@H]1Cc2c(ccc3[nH]ncc23)[C@@H](c2ccc(NC3CN(CCCF)C3)cn2)N1CC(C)(F)F,,,,,49,0.24,,,
C[C@@H]1Cc2c(ccc3[nH]ncc23)[C@@H](c2ccc(NCCNCCCF)cn2)N1CC(F)(F)F,2.7,94,5.01,0.631,22,0.16,,,
COc1cc(NC2CN(CCCF)C2)ccc1[C@@H]1c2ccc3[nH]ncc3c2C[C@@H](C)N1CC(C)(F)F,,98,2.51,0.0398,15,0.043,101,80,
C[C@@H]1Cc2c(ccc3[nH]ncc23)[C@@H](c2ccc(NC3(C)CN(CCCF)C3)cn2)N1CC(F)(F)F,3.2,82,7.94,3.16,35,,,,
COc1cc(OCCN2CC(CF)C2)ccc1[C@@H]1c2ccc3[nH]ncc3c2C[C@@H](C)N1CC(C)C,,98,7.94,,9,0.52,74,94,3
CC(C)CN1[C@H](c2ccc(OCCN3CC(CF)C3)cn2)c2ccc3[nH]ncc3c2C[C@H]1C,3.2,99,10,0.398,41,0.19,,,8
COc1cc(NC2CN(CCCF)C2)ccc1[C@@H]1c2ccc3[nH]ncc3c2C[C@@H](C)N1CC(F)(F)F,,98,5.01,0.0631,12,0.06,110,95,
C[C@@H]1Cc2c(ccc3[nH]ncc23)[C@@H](c2ccc(N(C)C3CN(CCCF)C3)cn2)N1CC(F)(F)F,,98,2,0.2,20,0.15,82,85,
COc1cc(OCCN2CC(CF)C2)ccc1[C@@H]1c2ccc3[nH]ncc3c2C[C@@H](C)N1CC1(F)COC1,2.7,95,3.98,0.251,42,0.25,75,79,
